Laboratory results reported in ChEMBL document CHEMBL1759938, “Antioxidant xanthone derivatives induce cell cycle arrest and apoptosis and enhance cell death induced by cisplatin in NTUB1 cells associated with ROS” (Eur J Med Chem, 2011).
Active and inactive are the calls of the source. The rule behind the calls is not given here.

Experiments:
[1] = Antioxidant activity assessed as ABTS radical scavenging activity; assay type: functional
In short: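 ABTS (7 mM in deionized water) was mixed with 2.45 mM potassium persulfate to form the radical cation. 180 µL of this solution was combined with 40 µL of sample, and absorbance was read at 630 nm. Vitamin E served as positive control. Mean ± s.e.m., n = 3.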

[2] = Antioxidant activity against oxide-induced pBR322 DNA damage at 300 uM by agarose gel electrophoresis; assay type: functional
In short: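 Supercoiled pBR322 plasmid DNA (500 ng) in phosphate buffer pH 7.4, exposed for 20 min to superoxide generated by xanthine/xanthine oxidase, with or without test agent at 300 µM. SOD and quercetin were positive controls. Strand breaks were resolved by gel electrophoresis.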

[3] = target: Xanthine dehydrogenase/oxidase (Homo sapiens, UniProt P47989); assay: Inhibition of xanthine oxidase activity assessed as uric acid formation pretreated for 15 mins before substrate addition measured after 5 mins; conditions: for inhibition (INH): 5 min
NTUB1 [4] = assay: Induction of apoptosis in human NTUB1 cells assessed as increase in ROS level at 20 uM after 24 hrs by flow cytometry; assay type: functional, cell-based
In short: (§1)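 NTUB1 cells in 6-well plates were treated for 24 h at 20 or 40 µM. Controls were 1 mM NAC and 10 µM cisplatin. 10 µM DCFH-DA was added 30 min before harvest; cells were then trypsinized and washed in PBS. DCF green fluorescence was read by flow cytometry through a 525 nm band-pass filter and expressed relative to control. Mean ± S.D., n = 3.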

[5] = Cytotoxicity against human NTUB1 cells after 72 hrs by MTT assay; assay type: functional, cell-based; conditions: NTUB1, 72 h
In short: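 NTUB1 cells in RPMI 1640 with 10% FBS were seeded at 1 × 10³ cells/well and left overnight at 37 °C. They were then exposed to graded concentrations for 72 h. MTT was added; plates were spun, the medium removed and DMSO added, and absorbance read at 540 nm. Viability is the ratio to untreated control, and IC50 was taken from the curve. Mean ± S.D., n = 3.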

[6] = Cell cycle arrest in human NTUB1 cells assessed as accumulation in subG1 phase at 40 uM after 24 hrs using propidium iodide by FACS analysis; assay type: functional, cell-based
In short: (§2)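 NTUB1 bladder carcinoma cells (3 × 10⁵ or 8 × 10⁵ per 10 cm dish) were exposed to 40 or 60 µM for 24 h. Cells were trypsinized, fixed in ice-cold methanol at −20 °C overnight, and stained with 50 µg/mL propidium iodide for 30 min at room temperature. DNA content was measured by flow cytometry, with the sub-G1 fraction taken as apoptosis. Three independent experiments.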

[7] = Induction of apoptosis in human NTUB1 cells assessed as increase in ROS level at 20 to 40 uM after 24 hrs by flow cytometry relative to control; assay type: functional; in short: as §1
[8] = Cell cycle arrest in human NTUB1 cells assessed as accumulation in subG1 phase at 60 uM after 24 hrs using propidium iodide by FACS analysis; assay type: functional, cell-based; in short: as §2
NTUB1 [9] = assay: Induction of apoptosis in human NTUB1 cells assessed as increase in ROS level at 40 uM after 24 hrs by flow cytometry; assay type: functional, cell-based; in short: as §1
[10] = Cytotoxicity against human SV-HUC1 cells at 0.3 to 50 uM after 72 hrs by MTT assay; assay type: cell-based; conditions: sv-huc1, 72 h
In short: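 SV-HUC1 cells (SV40-immortalized human uroepithelium), grown in F12 with 10% FBS, were seeded at 1 × 10³ cells/well and left overnight. Graded concentrations were applied for 72 h at 37 °C. Read-out was MTT formazan dissolved in DMSO, absorbance at 540 nm. Viability is expressed relative to untreated control. Mean ± S.D., n = 3.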

Chain of Xanthine dehydrogenase/oxidase (P47989 whole entry): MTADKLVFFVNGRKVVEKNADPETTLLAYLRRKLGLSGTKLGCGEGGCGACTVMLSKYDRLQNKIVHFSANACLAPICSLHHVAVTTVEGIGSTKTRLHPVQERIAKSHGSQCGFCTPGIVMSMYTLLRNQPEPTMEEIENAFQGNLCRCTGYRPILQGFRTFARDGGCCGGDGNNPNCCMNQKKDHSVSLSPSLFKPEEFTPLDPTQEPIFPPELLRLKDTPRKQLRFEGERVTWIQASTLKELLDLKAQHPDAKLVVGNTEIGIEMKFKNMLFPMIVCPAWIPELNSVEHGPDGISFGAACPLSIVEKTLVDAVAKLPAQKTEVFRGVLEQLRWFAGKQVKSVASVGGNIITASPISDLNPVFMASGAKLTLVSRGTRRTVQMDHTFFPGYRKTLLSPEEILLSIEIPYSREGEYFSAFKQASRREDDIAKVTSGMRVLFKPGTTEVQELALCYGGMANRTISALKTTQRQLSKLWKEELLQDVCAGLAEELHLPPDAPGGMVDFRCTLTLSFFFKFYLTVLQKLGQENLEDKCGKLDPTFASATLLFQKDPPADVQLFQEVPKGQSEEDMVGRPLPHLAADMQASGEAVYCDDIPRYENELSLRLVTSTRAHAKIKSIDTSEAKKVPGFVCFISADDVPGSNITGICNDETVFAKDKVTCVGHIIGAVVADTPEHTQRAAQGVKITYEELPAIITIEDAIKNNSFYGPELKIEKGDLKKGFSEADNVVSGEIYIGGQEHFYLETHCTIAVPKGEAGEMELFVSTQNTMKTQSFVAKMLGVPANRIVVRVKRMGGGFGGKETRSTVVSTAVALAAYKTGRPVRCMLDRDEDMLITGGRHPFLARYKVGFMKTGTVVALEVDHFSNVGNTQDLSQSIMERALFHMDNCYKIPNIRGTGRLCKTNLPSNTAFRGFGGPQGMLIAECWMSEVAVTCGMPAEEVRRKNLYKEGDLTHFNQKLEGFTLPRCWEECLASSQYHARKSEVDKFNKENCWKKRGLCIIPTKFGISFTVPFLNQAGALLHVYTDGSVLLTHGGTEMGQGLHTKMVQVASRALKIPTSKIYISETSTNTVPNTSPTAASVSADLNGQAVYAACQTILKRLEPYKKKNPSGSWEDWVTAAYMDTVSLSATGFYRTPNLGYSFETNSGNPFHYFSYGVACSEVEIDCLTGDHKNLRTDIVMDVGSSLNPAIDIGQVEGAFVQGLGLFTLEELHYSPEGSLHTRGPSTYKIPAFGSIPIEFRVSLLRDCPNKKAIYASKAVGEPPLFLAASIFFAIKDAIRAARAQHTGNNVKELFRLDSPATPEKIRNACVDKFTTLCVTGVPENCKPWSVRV

Compound	IC50 ([1]; read-out: IC50) [µM]	Activity [2]	IC50 [3] [µM]	inhibition (INH) [3]	also measured
O=c1c2ccccc2oc2cc(OCCCN3CCCCC3)ccc12	90	Active	37.8	Dose-dependent effect	Activity (NTUB1 [4]): Active; IC50 [5]: 31.2 µM; Activity [6]: Active; Activity [7]: 250%
O=c1c2ccc(O)cc2oc2cc(OCCCNC3CCCCC3)ccc12	106	Active	72.9	Dose-dependent effect	
O=c1c2ccc(O)cc2oc2cc(OCCCN3CCNCC3)ccc12	65		91.9	Dose-dependent effect	
CN1CCN(CCCOc2ccc3c(=O)c4ccccc4oc3c2)CC1	152	Active	47.3	Dose-dependent effect	
VITAMIN E	77.2				
CN1CCN(CCCOc2ccc3c(=O)c4ccc(O)cc4oc3c2)CC1	76.5		44.3	Dose-dependent effect	
O=c1c2ccccc2oc2cc(OCCCN3CCNCC3)ccc12	75.1	Active	109	Dose-dependent effect	
CCN(CC)CCCOc1ccc2c(=O)c3ccc(O)cc3oc2c1	80.5		53.5	Dose-dependent effect	
O=c1c2ccc(O)cc2oc2cc(OCCCN3CCCCC3)ccc12	69.3	Active	82.3	Dose-dependent effect	Activity [8]: Active; Activity (NTUB1 [9]): Active; IC50 [5]: 35.1 µM; Activity [7]: 250%; Activity [10]: Non-toxic
O=c1c2ccccc2oc2cc(OCCCN3CCCC3)ccc12		Active	65.5	Dose-dependent effect	IC50 [1]: Not Active
O=c1c2ccc(O)cc2oc2cc(OCCCNC3CC3)ccc12	108	Active	63	Dose-dependent effect	
Oc1ncnc2[nH]ncc12 [ALLOPURINOL]				Dose-dependent effect	
O=c1c2ccc(O)cc2oc2cc(OCCCN3CCCC3)ccc12	88.8	Active	68.8	Dose-dependent effect	
CCN(CC)CCCOc1ccc2c(=O)c3ccccc3oc2c1	84.9	Active	56.5	Dose-dependent effect	
